High-throughput results deposited in PubChem BioAssay by Sanford-Burnham Center for Chemical Genomics.
mIAP act = increases mouse intestinal alkaline phosphatase activity | muIAP, CDP-Star luminescence, 30 min; stronger effect = higher value; 1 = vehicle-only enzyme signal, 0 = enzyme-free wells | activation factor at 10 µM | hit rate 0.24% among 330,000 | AID 2805;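 active means activation factor of at least 2 at 20 µM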
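Assay system: mouse IAP enzyme; Reagent: CDP-Star chemiluminescent phosphatase substrate; Compound: DMSO-dissolved test compounds; Incubation: 30 min, room temperature; Technique: luminescence from enzymatic CDP-Star hydrolysis; Controls: DMSO-only wells and no-enzyme negative control.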
hIAP inh = blocks human intestinal alkaline phosphatase | P09923 | purified IAP, CDP-Star luminescence, 30 min | AID 2544 | inhibition, % at 10 µM | hit rate 0.12% among 330,000;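 active means inhibition reaching a set limit with compound at 10 µM in the primary screen, cut at about 35% in these data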;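 further: plate controls were DMSO wells with enzyme for no effect and no-enzyme buffer wells for full effect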
Target sequence (P09923 whole entry, looked up): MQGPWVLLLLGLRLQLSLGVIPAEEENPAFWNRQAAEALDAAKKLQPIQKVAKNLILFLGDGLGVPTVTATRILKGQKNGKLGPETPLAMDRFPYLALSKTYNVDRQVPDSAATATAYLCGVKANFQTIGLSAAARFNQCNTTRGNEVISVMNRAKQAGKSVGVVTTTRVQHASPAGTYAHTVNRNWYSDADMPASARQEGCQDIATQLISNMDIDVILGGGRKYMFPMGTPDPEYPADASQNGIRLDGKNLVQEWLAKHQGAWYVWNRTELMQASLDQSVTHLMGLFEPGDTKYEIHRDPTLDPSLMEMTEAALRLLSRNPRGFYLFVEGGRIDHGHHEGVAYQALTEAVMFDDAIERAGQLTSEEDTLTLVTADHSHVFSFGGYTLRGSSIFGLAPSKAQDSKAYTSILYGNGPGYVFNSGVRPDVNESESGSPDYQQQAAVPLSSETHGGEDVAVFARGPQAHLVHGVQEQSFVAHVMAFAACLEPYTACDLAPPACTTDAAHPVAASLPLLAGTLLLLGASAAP
mIAP inh = blocks mouse intestinal alkaline phosphatase; purified mouse IAP, CDP-Star luminescence, 30 min; inhibition, % at 10 µM; hit rate 0.2% among 330,000; AID 2806;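 active means inhibition of at least 40% at 10 µM in the primary screen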;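 further: plate controls were DMSO with enzyme for no effect and no enzyme wells for full effect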
hIAP act = increases human intestinal alkaline phosphatase activity | activation factor at 10 µM | hit rate 0.16% among 330,000 | purified human IAP, CDP-Star luminescence, 30 min; stronger effect = higher value; 1 = vehicle-only enzyme, 0 = enzyme-free background;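 active means activation factor of the enzyme at least 2-fold when tested at 20 µM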
bIAP act = increases bovine intestinal alkaline phosphatase activity; purified bovine IAP, CDP-star luminescence, 30 min; stronger effect = higher value; fold of DMSO-control signal, blank-subtracted; activation factor at 20 µM; hit rate 0.17% among 200,000;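 active means activation factor of 2 or more at 20 µM, a signal rise over negative controls twice the positive control's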
bIAP inh = intestinal alkaline phosphatase (bovine) inhibition; purified bovine IAP, CDP-star luminescence, 30 min; inhibition, % at 20 µM; 190,000 tested, under 10 active; AID 1019;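 active means over 50% inhibition of intestinal alkaline phosphatase at 20 µM in the single-dose screen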
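test system = bovine IAP enzyme | medium = DEA buffer 100 mM, pH 9.8, with MgCl2 1.0 mM, ZnCl2 0.02 mM | detection = luminescence | dosing = single compound dose of 20 µM, 2% DMSO final | incubation = 30 min reaction at room temperature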
mIAP inh conf = mouse IAP inhibition confirmation | shares compounds with mIAP inh | purified mouse IAP, CDP-Star luminescence, 30 min | AID 434971 | inhibition, % at 10 µM | hit rate 4.7% among 11,000;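 active means inhibition of at least 40% at 10 µM in either of the two replicates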;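 further: plate controls were DMSO wells with enzyme for no effect and buffer wells lacking enzyme for full effect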
Active calls of the source: *; x = not tested or not shown. A selection: hits, their analogues and other compounds. The true share with any hit is near 0.72%.

SMILES	mIAP act	hIAP inh	mIAP inh	hIAP act	bIAP act	bIAP inh	mIAP inh conf
O=C(CN1C(=O)/C(=C/c2ccco2)SC1=S)NC1CCS(=O)(=O)C1 (stereo not drawn)	0.42	-16	58*	1.2	x	x	79*
Oc1cccc(C=NCc2ccccc2)c1O	0.42	-6	58*	1.1	0.8	16	63*
N#Cc1cccc(NC(=O)CCNS(=O)(=O)c2ccc3[nH]c(=O)oc3c2)c1	0.25	17	75*	0.83	x	x	75*
Cc1ccc(S(C)(=O)=O)cc1C(=O)NC(C)C1CC2CCC1C2 (stereo not drawn)	0.96	6	4	0.94	x	x	x
Cc1cc(-c2ccc(N=Nc3c(S(=O)(=O)O)cc4cc(S(=O)(=O)O)cc(N)c4c3O)c(C)c2)ccc1N=Nc1c(S(=O)(=O)O)cc2cc(S(=O)(=O)O)cc(N)c2c1O	0.23	28	77*	0.72	x	x	83*
O=c1oc2cc([N+](=O)[O-])ccc2nc1/C=C(O)/C=C/c1ccccc1	0.31	0	69*	1	x	x	76*
O=c1[nH]c2ccc(S(=O)(=O)N3CCN(c4ccc(F)cc4)CC3)cc2o1	0.81	0	19	1	x	x	x
CC(OC(=O)c1ccc([N+](=O)[O-])s1)C(=O)NC1CCCCC1C (stereo not drawn)	1.1	-1	-9	1	x	x	x
C=CCNC(=O)c1c[nH]c2ccc(S(=O)(=O)N(C)c3ccc(OCC)cc3)cc2c1=O	0.94	-17	6	1.2	x	x	x
O=C1CC(c2ccco2)CC(O)=C1C=Nc1cc(Cl)ccc1O (stereo not drawn)	0.36	-68	64*	1.7	1.4	-42	70*
CC(=O)Nc1ccc(N/C(N)=N/c2nc(C)cc(C)n2)cc1	1.1	11	-6	0.89	1	-1	x
CC1(C)OC(=O)C=C[C@]2(C)[C@H]3CC[C@@]4(C)[C@H](C(=O)O)OC(=O)[C@H]5O[C@]54[C@]3(C)C(=O)C[C@@H]12	1.1	2	-7	0.98	x	x	x
O=C(NCCCCc1ccccc1)Nc1cccc(F)c1	2.5*	-18	-146	1.2	x	x	-129
O=C(Nc1ccc2c(c1)CCC2)Nc1ccc(F)cc1F	1.3	5	-32	0.95	x	x	x
O=C(Nc1cccc(C(F)(F)F)c1)NC1CCCCC1	2.5*	-36	-150	1.4	0.9	12	-110
O=C(Nc1ccc(Cl)c(Cl)c1)Nc1cc(S(=O)(=O)N2CCOCC2)ccc1N1CCCC1	3.1*	-43	-212	1.4	0.8	25	-153
O=C1NC(=Nc2ccc(O)cc2)S/C1=C\C=C\c1ccco1	0.31	5	69*	0.95	x	x	88*
COc1ccc(/C=C(\CC(=O)O)c2nc3ccccc3o2)cc1	1.1	-13	-11	1.1	1.1	-12	x
S=c1[nH]nc(-c2ccco2)n1/N=C/C=C/c1ccco1	0.31	10	69*	0.9	0.9	7	70*
S=c1[nH]nc(COc2ccccc2)n1/N=C/C=C/c1ccccc1	0.99	7	0	0.93	1	-4	x
N#C/C(=C\c1ccc(O)c(O)c1)C(=O)N1CCCC1	0.81	20	19	0.8	0.8	23	x
CCNC(=S)N1C2CCC1CC(NC(=O)Nc1ccc(C(=O)OCC)cc1)C2 (stereo not drawn)	1.6	8	-56	0.92	1.1	-12	x
S=c1[nH]nc(-c2cc(-c3ccccc3)n[nH]2)n1/N=C/c1c(Cl)cccc1Cl	0.92	-67	8	1.7	x	x	x
COc1cc(/C=C/[N+](=O)[O-])ccc1OC(=O)c1cc2ccccc2oc1=O	0.42	-16	58*	1.2	x	x	49*
O=C(CN1C(=O)c2ccccc2S1(=O)=O)c1ccc(O)c(O)c1	0.47	-4	53*	1	x	x	57*
CCC(C)NC(=O)C1CCN(C(=O)N(C)C)CC1 (stereo not drawn)	0.9	0	10	1	0.9	12	x
C(=N\Nc1nc(-c2cccnc2)nc2ccccc12)/c1ccccc1	0.99	-2	1	1	x	x	x
CCCc1c(NC(=O)Nc2ccc(F)cc2)cnn1-c1ccc(Cl)cc1	3.8*	-43	-278	1.4	x	x	-142
CC(C)(c1ccccc1)c1ccc(OCc2ccc(C(=O)O)o2)cc1	0.94	1	6	0.99	x	x	x
Cc1ccc(NC(=O)NCC2CCN(Cc3cccc(Cl)c3)CC2)cc1Cl	4.2*	-39	-322	1.4	1.1	-14	-87
